Results as given in ChEMBL document CHEMBL4229515, “A novel synthesis of 2-arylbenzimidazoles in molecular sieves-MeOH system and their antitubercular activity” (Bioorg Med Chem, 2018).

Experiments:
Type in all cases: organism-based
Details in all cases: in vivo, 168 h
Mus musculus [1] = test: Acute toxicity in Swiss albino mouse assessed as inactivity at 1000 mg/kg, po measured over 7 days
Summary of the method: (§1)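 Single acute oral dose of 5, 50, 300 or 1000 mg/kg body weight, with an untreated control group; n=6 mice per group. Animals observed for 7 days for morbidity, mortality, behaviour and body weight. At the end, blood and serum were analysed, and organs were examined grossly with absolute and relative weights. Data are mean±SE; P<0.05 was taken as significant versus control and the lower-dose groups.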

Mus musculus [2] = test: Acute toxicity in Swiss albino mouse assessed as effect on WBC count at 1000 mg/kg, po after 7 days (reference value: 7.47 +/- 1.61 10^3/mm3)
Mus musculus [3] = test: Acute toxicity in Swiss albino mouse assessed as effect on MDA levels per mg of tissue protein at 1000 mg/kg, po after 7 days (reference value: 0.24 +/- 0.05 nmol)
Mus musculus [4] = test: Acute toxicity in Swiss albino mouse assessed as effect on RBC count at 5 mg/kg, po after 7 days (reference value: 7.61 +/- 0.54 10^6/mm3)
Mus musculus [5] = test: Acute toxicity in Swiss albino mouse assessed as effect on ALKP levels at 300 mg/kg, po after 7 days (reference value: 219.20 +/- 5.9 U/L)
Mus musculus [6] = test: Acute toxicity in Swiss albino mouse assessed as effect on albumin levels at 5 mg/kg, po after 7 days (reference value: 3.53 +/- 0.35 mg/dL)
Mus musculus [7] = test: Acute toxicity in Swiss albino mouse assessed as effect on SGOT levels at 1000 mg/kg, po after 7 days (reference value: 15.11 +/- 1.25 U/L)
Mus musculus [8] = test: Acute toxicity in Swiss albino mouse assessed as effect on SGPT levels at 50 mg/kg, po after 7 days (reference value: 16.08 +/- 1.38 U/L)
Mus musculus [9] = test: Acute toxicity in Swiss albino mouse assessed as effect on body weight at 50 mg/kg, po after 7 days (reference value: 28.25 +/- 0.54 g)
Mus musculus [10] = test: Acute toxicity in Swiss albino mouse assessed as effect on MDA levels per mg of tissue protein at 5 mg/kg, po after 7 days (reference value: 0.24 +/- 0.05 nmol)
Mus musculus [11] = test: Acute toxicity in Swiss albino mouse assessed as effect on cholesterol levels at 300 mg/kg, po after 7 days (reference value: 89.73 +/- 10.76 mg/dL)
Mus musculus [12] = test: Acute toxicity in Swiss albino mouse assessed as effect on MDA levels per mg of tissue protein at 300 mg/kg, po after 7 days (reference value: 0.24 +/- 0.05 nmol)
Mus musculus [13] = test: Acute toxicity in Swiss albino mouse assessed as effect on haemoglobin levels at 300 mg/kg, po after 7 days (reference value: 12.29 +/- 0.53 g/dL)
Mus musculus [14] = test: Acute toxicity in Swiss albino mouse assessed as effect on SGOT levels at 300 mg/kg, po after 7 days (reference value: 15.11 +/- 1.25 U/L)
Mus musculus [15] = test: Acute toxicity in Swiss albino mouse assessed as effect on absolute kidney weight at 5 to 1000 mg/kg, po after 7 days; summary of the method: as §1
Mus musculus [16] = test: Acute toxicity in Swiss albino mouse assessed as effect on relative heart weight at 5 to 1000 mg/kg, po after 7 days; summary of the method: as §1
Mus musculus [17] = test: Acute toxicity in Swiss albino mouse assessed as effect on cholesterol levels at 5 mg/kg, po after 7 days (reference value: 89.73 +/- 10.76 mg/dL)
Mus musculus [18] = test: Acute toxicity in Swiss albino mouse assessed as effect on albumin levels at 300 mg/kg, po after 7 days (reference value: 3.53 +/- 0.35 mg/dL)
Mus musculus [19] = test: Acute toxicity in Swiss albino mouse assessed as effect on triglyceride levels at 1000 mg/kg, po after 7 days (reference value: 45.21 +/- 2.95 mg/dL)
Mus musculus [20] = test: Acute toxicity in Swiss albino mouse assessed as effect on serum protein levels at 300 mg/kg, po after 7 days (reference value: 0.10 +/- 0.004 mg/mL)
Mus musculus [21] = test: Acute toxicity in Swiss albino mouse assessed as effect on ALKP levels at 1000 mg/kg, po after 7 days (reference value: 219.20 +/- 5.9 U/L)
Mus musculus [22] = test: Acute toxicity in Swiss albino mouse assessed as effect on cholesterol levels at 50 mg/kg, po after 7 days (reference value: 89.73 +/- 10.76 mg/dL)
Mus musculus [23] = test: Acute toxicity in Swiss albino mouse assessed as effect on tissue protein levels at 5 mg/kg, po after 7 days (reference value: 0.06 +/- 0.004 mg/mL)
Mus musculus [24] = test: Acute toxicity in Swiss albino mouse assessed as effect on haemoglobin levels at 1000 mg/kg, po after 7 days (reference value: 12.29 +/- 0.53 g/dL)
Mus musculus [25] = test: Acute toxicity in Swiss albino mouse assessed as effect on absolute brain weight at 5 to 1000 mg/kg, po after 7 days; summary of the method: as §1
Mus musculus [26] = test: Acute toxicity in Swiss albino mouse assessed as effect on body weight at 5 mg/kg, po after 7 days (reference value: 28.25 +/- 0.54 g)
Mus musculus [27] = test: Acute toxicity in Swiss albino mouse assessed as effect on haemoglobin levels at 50 mg/kg, po after 7 days (reference value: 12.29 +/- 0.53 g/dL)
Mus musculus [28] = test: Acute toxicity in Swiss albino mouse assessed as effect on SGPT levels at 5 mg/kg, po after 7 days (reference value: 16.08 +/- 1.38 U/L)
Mus musculus [29] = test: Acute toxicity in Swiss albino mouse assessed as effect on GSH levels per mg of tissue protein at 5 mg/kg, po after 7 days (reference value: 17.64 +/- 1.03 micromol)
Mus musculus [30] = test: Acute toxicity in Swiss albino mouse assessed as effect on absolute lung weight at 5 to 1000 mg/kg, po after 7 days; summary of the method: as §1
Mus musculus [31] = test: Acute toxicity in Swiss albino mouse assessed as effect on WBC count at 300 mg/kg, po after 7 days (reference value: 7.47 +/- 1.61 10^3/mm3)
Mus musculus [32] = test: Acute toxicity in Swiss albino mouse assessed as effect on GSH levels per mg of tissue protein at 1000 mg/kg, po after 7 days (reference value: 17.64 +/- 1.03 micromol)
Mus musculus [33] = test: Acute toxicity in Swiss albino mouse assessed as effect on haemoglobin levels at 5 mg/kg, po after 7 days (reference value: 12.29 +/- 0.53 g/dL)
Mus musculus [34] = test: Acute toxicity in Swiss albino mouse assessed as effect on RBC count at 1000 mg/kg, po after 7 days (reference value: 7.61 +/- 0.54 10^6/mm3)
Mus musculus [35] = test: Acute toxicity in Swiss albino mouse assessed as effect on serum protein levels at 50 mg/kg, po after 7 days (reference value: 0.10 +/- 0.004 mg/mL)

**Q.** Which results are given for `COc1ccc2c(c1)nc(-c1ccccc1OC)n2Cc1ccccc1OC`?
**A.** Activity (Mus musculus [1]): Non-Toxic; Activity (Mus musculus [2]): 6.67 10^3/mm3; Activity (Mus musculus [3]): 0.71 nmol; Activity (Mus musculus [4]): 6.92 10^6/mm3; Activity (Mus musculus [5]): 169.24 U/L; Activity (Mus musculus [6]): 3.81 mg/dL; Activity (Mus musculus [7]): 11.83 U/L; Activity (Mus musculus [8]): 15.98 U/L; Activity (Mus musculus [9]): 27.61 g; Activity (Mus musculus [10]): 0.26 nmol; Activity (Mus musculus [11]): 97.14 mg/dL; Activity (Mus musculus [12]): 0.39 nmol; Activity (Mus musculus [13]): 11.51 g/dL; Activity (Mus musculus [14]): 11.11 U/L; Activity (Mus musculus [15]): Non-Toxic; Activity (Mus musculus [16]): Non-Toxic; Activity (Mus musculus [17]): 91.48 mg/dL; Activity (Mus musculus [18]): 3.79 mg/dL; Activity (Mus musculus [19]): 57.01 mg/dL; Activity (Mus musculus [20]): 0.09 mg/mL; Activity (Mus musculus [21]): 118.06 U/L; Activity (Mus musculus [22]): 85.13 mg/dL; Activity (Mus musculus [23]): 0.06 mg/mL; Activity (Mus musculus [24]): 9.68 g/dL; Activity (Mus musculus [25]): Non-Toxic; Activity (Mus musculus [26]): 28.47 g; Activity (Mus musculus [27]): 11.45 g/dL; Activity (Mus musculus [28]): 15.26 U/L; Activity (Mus musculus [29]): 15.6 µmol; Activity (Mus musculus [30]): Non-Toxic; Activity (Mus musculus [31]): 5.67 10^3/mm3; Activity (Mus musculus [32]): 19.34 µmol; Activity (Mus musculus [33]): 10.81 g/dL; Activity (Mus musculus [34]): 7.33 10^6/mm3; Activity (Mus musculus [35]): 0.09 mg/mL
